DTT redox prof – compounds producing H2O2 with reducing agent – biochemical, NIH compound library profiling, artefact control for MLSCN library redox annotation, primary screen; DTT-dependent redox cycling H2O2, phenol red/HRP absorbance; 100% = 100 µM peroxide control, 0% = buffer; activation, % at 10 µM; 200,000 compounds, 0.03% hits;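 active = activation of at least 50% relative to the plate's high and low controls in the primary single-dose screen; inactive = activation below 50%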;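 note: compound incubated with DTT at 0.8 mM final as the reducing agent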
Diaphorase inh – diaphorase inhibition or chemical oxidation counter-screen; diaphorase resazurin-to-resorufin fluorescence, NADH, 16 min; bacterial (C. kluyveri) enzyme, not human; inhibition, % at 20 µM; 190,000 compounds, 0.69% hits;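 active = primary screen inhibition at 20 µM above a set limit, cut at about 50% in these data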;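 note: plate controls were DMSO with full reaction for no effect and wells lacking NADH for full effect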
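Test system: Clostridium kluyveri diaphorase enzyme / Quantity: diaphorase at 0.14 U/mL in enzyme working solution / Incubation: 16-min room-temperature incubation before reading / Benchmarks: NADH-free wells as positive control, DMSO-only neutral wells / Signal: resorufin fluorescence 544/590 nm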
PMI act hi M6P – increases human PMI activity with near-saturating mannose 6-phosphate | 190,000 compounds, 0.34% hits | P34949 | coupled PMI enzyme assay, resazurin fluorescence, 20 min; hits give high values; 1 = untreated enzyme, 0 = substrate-free blank | activation factor at 20 µM;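 active = activation factor of 2 or more at 20 µM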
Target sequence (P34949 whole entry, looked up): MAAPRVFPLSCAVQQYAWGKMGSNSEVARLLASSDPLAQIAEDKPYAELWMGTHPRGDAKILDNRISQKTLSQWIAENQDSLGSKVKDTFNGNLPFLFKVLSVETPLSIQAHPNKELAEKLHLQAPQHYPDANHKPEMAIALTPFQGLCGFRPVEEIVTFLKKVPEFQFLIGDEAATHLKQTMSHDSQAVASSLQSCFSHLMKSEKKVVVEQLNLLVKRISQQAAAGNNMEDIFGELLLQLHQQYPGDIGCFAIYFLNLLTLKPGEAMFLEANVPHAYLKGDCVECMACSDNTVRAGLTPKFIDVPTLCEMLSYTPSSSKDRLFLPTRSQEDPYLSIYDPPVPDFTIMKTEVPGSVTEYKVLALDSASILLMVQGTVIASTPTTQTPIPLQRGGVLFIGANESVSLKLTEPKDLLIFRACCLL
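Test system: Human PMI in coupled enzyme assay | Input: 15 ng/mL PMI | Medium: HEPES-buffered pH 7.4 with magnesium and detergent | Compound: One concentration, 20 µM, in 1% DMSO | Incubation: Enzyme reaction with compound 20 min at room temperature | Detection: Diaphorase-driven resazurin-to-resorufin fluorescence, excitation 544, emission 590 nm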
PMI act – phosphomannose isomerase (human) activation; AID 1214; 190,000 compounds, 0.005% hits; activation factor at 20 µM; purified human PMI, coupled resazurin fluorescence, 20 min; hits give high values; 1 = vehicle control, 0 substrate-free wells; P34949;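 active = activation factor of 2 or more at 20 µM, relative to plate controls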
G6PDH counter – counter-screen for G6PDH assay hits: L. mesenteroides G6PDH inhibition | AID 1020 | 200,000 compounds, 0.12% hits | Purified L. mesenteroides G6PDH, diaphorase/resazurin coupled fluorescence, 45 min | inhibition, % at 5 µM; in the data active = inhibition above about 50%
Diaphorase act – diaphorase activation or chemical reduction counter-screen; Diaphorase/resazurin coupled assay, resorufin fluorescence, 16 min; hits give high values; 1 = vehicle wells, 0 = NADH-free wells; activation factor at 20 µM; 190,000 compounds, 0.005% hits; AID 1229;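 active = diaphorase activity raised at least twofold by the compound at 20 µM; inactive = activation factor below 2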
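Test system: Clostridium kluyveri diaphorase, purified enzyme. Buffer or medium: 50 mM HEPES pH 7.4 buffer plus MgCl2 and Tween 20. Also added: 0.114 mM NADH and 0.1 mM resazurin, final amounts. Dosing: compound 20 µM once, DMSO 1%. Schedule: 16 min enzyme reaction, ambient temperature. Detection: fluorescence of resorufin, 544 nm excitation, 590 nm emission.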
Starred values were filed as active, the others as inactive; x = no result given. Only some compounds are listed: those with a hit (about 1.1% of all), similar ones and a draw of the others.

SMILES	DTT redox prof	Diaphorase inh	PMI act hi M6P	PMI act	G6PDH counter	Diaphorase act
Oc1ccc(Cn2ccnc2)c2cccnc12	0	54*	0.9	0.7	40	0.5
Cc1ccc(S(=O)(=O)O/N=C2\CCCc3ccccc32)cc1	0	32	1	0.9	8	0.7
O=C(CC1NC(=O)NC1=O)Nc1ccccc1 (configuration not stated)	0	11	1	1	2	0.9
Cc1cccc(-n2c(=S)[nH]c3c(oc4ccccc43)c2=O)c1	0	64*	0.9	1	-2	0.4
CCOC(=O)C1(Cc2ccc(OC)cc2)CCN(C(=O)c2cncs2)CC1	1	1	0.9	0.9	9	1
S=c1[nH]ncn1/N=C/c1ccccc1	-1	60*	1	1	1	0.4
COC1=C(c2ccccc2)C(=O)c2ccccc2C1=O	0	8	1.6	2*	46	0.9
Nc1n[nH]c(=S)n1/N=C1/C(=O)Nc2ccccc21	0	79*	0.2	0.1	-3	0.2
CCN(CC)C(=O)CSc1nc2sc(C)c(C)c2c(=O)[nH]1	1	15	1.1	1	18	0.8
S=c1[nH]ncn1/N=C/c1ccc(Br)cc1	0	42	0.9	0.8	0	0.6
O=C(O)c1cc(-c2cccs2)[nH]n1	0	13	1	1	12	0.9
COc1ccc(F)cc1C(=O)C1CCCN(Cc2cccn2-c2cccnc2)C1 (configuration not stated)	2	94*	1	0.9	3	0.1
CSc1ccccc1NC(=O)CN(C)Cc1cc(=O)n2ccsc2n1	0	11	1.1	1.1	4	0.9
Cc1ccsc1C1Nc2ccccc2C(=O)N1O (configuration not stated)	0	-13	1.9	1.8	11	1.1
CCOc1ccccc1-c1c2cc(O)c(=O)cc-2oc2cc(O)c(O)cc12	1	49	0.6	0.5	-15	0.5
O=C(O)c1cc(C(=O)O)cc(-c2ccc(/C=c3/sc4nc5ccccc5n4c3=O)o2)c1	-2	98*	1.7	1.1	-1	0
Cc1c(NC(=O)COC(=O)c2ccc(S(=O)(=O)N3CCOCC3)cc2)c(=O)n(-c2ccccc2)n1C	-1	-1	0.9	0.9	6	1
Cc1occc1C(=O)N/N=C/c1cnn(C)c1C	1	60*	0.4	0.6	-1	0.4
O=C(c1ccc(S(=O)(=O)N2CCC(c3nc4ccccc4[nH]3)CC2)cc1)N1CCOCC1	0	64*	0.9	0.8	-2	0.4
CC(Sc1n[nH]c(N)n1)C(=O)Nc1ccc(Cl)cn1 (configuration not stated)	-3	-7	1.1	1.2	4	1.1
CCC(C)C1=CC(=Nc2c(C)n(C)n(-c3ccccc3)c2=O)C=C(C(C)CC)C1=O (configuration not stated)	1	68*	0.4	0.5	-4	0.3
CNC(=S)N/N=C(\C)c1ccc(Cl)s1	0	-2	1	0.9	9	1
CCOC(=O)c1cc(-c2ccc(/C=C3/C(=O)NC(=O)C(C#N)=C3C)o2)ccc1Cl	2	40	0.8	1	29	0.6
C=C(C)C(=O)NNc1ccccc1	-1	-13	1.2	1.5	11	1.1
CSCCC(NC(=O)c1ccc(Cl)cc1)C(=O)OCC(=O)Nc1cc(Cl)ccc1C#N (configuration not stated)	0	26	0.9	0.9	-2	0.7
SMILES	DTT redox prof	Diaphorase inh	PMI act hi M6P	PMI act	G6PDH counter	Diaphorase act
COc1cc(/C=C2\C(=O)NN(c3ccccc3)C2=O)cc([N+](=O)[O-])c1O	0	30	1.1	1.2	1	0.7
COC(=O)CC1c2cc(OC)c(OC)cc2CC(=O)c2cc(OC)c(OC)cc21 (configuration not stated)	0	15	2*	1.5	19	0.8
COc1cc(OC)cc(C(=O)Nn2cc(C(=O)Nc3ccc(F)cc3F)c3ccccc3c2=O)c1	-1	23	0.9	0.9	1	0.8
O=C(c1ccc2nc(-c3ccco3)c(-c3ccco3)nc2c1)N1CCN(c2ccccc2)CC1	0	56*	1.2	0.9	-28	0.4
Nc1ccc(C(=O)Nc2ccco2)cc1	1	7	0.9	1	-2	0.9
Cc1ccc2nc(N3C(=O)C(O)=C(C(=O)c4cc5ccccc5o4)C3c3cccs3)sc2c1 (configuration not stated)	2	12	2*	1.4	8	0.9
Nc1ccccc1NC1CCCCC1	-1	82*	0.3	0.4	10	0.2
CCCN(CCC)C(=O)CSc1nc2c(sc(=S)n2-c2ccc(OCC)cc2)c(=O)[nH]1	0	80*	1	1	-4	0.2
Cc1[nH]n(-c2ccccc2)c(=O)c1N=Nc1ccc2c(c1)OCO2	-1	2	0.9	1.1	2	1
COc1ccc(C2NC(=O)c3sc(=S)n(-c4ccccc4)c3N2)cc1 (configuration not stated)	0	12	1.5	1.3	-1	0.9
Cc1cccc(C)c1NC(=O)CSc1nnc(-c2ccco2)c(-c2ccco2)n1	1	48	0.5	0.8	24	0.5
Cc1cccc(NC2=C/C(=N/S(=O)(=O)c3cccs3)c3ccccc3C2=O)c1	6	13	0.4	1	53*	0.9
O=[N+]([O-])c1ccccc1C1Nc2cccc3cccc(c23)N1	3	57*	1	0.9	-18	0.4
COCCN=C1Sc2nc3ccc(C)cc3cc2CN1Cc1ccco1	0	4	2.1*	1.6	2	1
NNC(=O)c1ccc2c(c1)S(=O)(=O)NNC2=O	-1	0	2.9*	1.9	2	1
COc1cc2c(cc1OC)C(c1ccccc1)N(S(C)(=O)=O)CC2 (configuration not stated)	-1	82*	0.9	0.9	2	0.2
CCOC(=O)C1(CCCc2ccccc2)CCN(C(=O)C2=C(C)OCCO2)CC1	-1	18	0.9	0.9	9	0.8
CCN(CC)S(=O)(=O)c1ccc(C(=O)NC(=S)N(CCC#N)Cc2cccnc2)cc1	1	17	1	1	-2	0.8
CCc1cccc(CC)c1NC(=O)/C(C#N)=C/c1ccccc1C(F)(F)F	0	11	1	0.9	-8	0.9
O=C(NC(=S)Nc1nc(-c2ccc(Br)cc2)cs1)c1cccnc1	-5	12	2.5*	1.5	0	0.9
COc1ccc(C(=O)NCc2ccc3c(c2)OCO3)cc1S(=O)(=O)N(C)Cc1ccccc1	1	18	1	0.9	-16	0.8
COC(=O)/C=c1/sc2nc3ccccc3n2c1=O	0	-2	0.5	0.2	9	1
COc1cccc(CN2CCN(Cc3cc(OC)c(OC)cc3[N+](=O)[O-])CC2)c1	-5	50*	0.5	0.5	15	0.5
